Measurements: ChEMBL document CHEMBL1152758, “Synthesis and cytotoxic activity of new azepino[3',4':4,5]pyrrolo[2,1-a]isoquinolin-12-ones” (Bioorg Med Chem, 2009)
One block for each compound: values may come before it.

Legend:
[1] = tested on: MCF7; experiment: Cytotoxicity against human MCF7 cells after 48 hrs by SRB assay; assay type: functional, cell-based; details: MCF7, 48 h
Method in brief: (§1)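 SRB protein-staining microculture growth assay following the Monks method. Cells were detached with 0.1% (w/v) trypsin-EDTA, counted by hemocytometer and diluted in complete medium to 5 × 10⁴ cells/mL (K-562, MCF-7), 7.5 × 10⁴ cells/mL (U-251, PC-3) or 10 × 10⁴ cells/mL (HCT-15). DMSO stocks were tested at 100, 31, 10, 3.1 and 1. After 48 h, cells were fixed in situ with 50% TCA for 60 min at 4 °C. IC50 is the mean of three experiments.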

[2] = tested on: PC-3; experiment: Cytotoxicity against human PC3 cells after 48 hrs by SRB assay; assay type: functional, cell-based; details: PC-3, 48 h; method in brief: as §1
[3] = biological target: Cyclin-dependent kinase 5/CDK5 activator 1 (Homo sapiens, UniProt Q00535); experiment: Inhibition of recombinant CDK5/p25 expressed in Escherichia coli
[4] = tested on: HCT-15; experiment: Cytotoxicity against human HCT15 cells after 48 hrs by SRB assay; assay type: functional, cell-based; details: HCT-15, 48 h; method in brief: as §1
[5] = tested on: U-251; experiment: Cytotoxicity against human U251 cells after 48 hrs by SRB assay; assay type: functional, cell-based; details: U-251, 48 h; method in brief: as §1
[6] = Inhibition of Marthasterias glacialis oocyte CDK1/Cyclin B
[7] = tested on: K562; experiment: Cytotoxicity against human K562 cells after 48 hrs by SRB assay; assay type: functional, cell-based; details: K562, 48 h; method in brief: as §1
[8] = biological target: Glycogen synthase kinase-3 beta (Homo sapiens, UniProt P49841); experiment: Inhibition of GSK3-beta expressed in Sf9 cells
Sequence of Glycogen synthase kinase-3 beta (P49841 whole entry): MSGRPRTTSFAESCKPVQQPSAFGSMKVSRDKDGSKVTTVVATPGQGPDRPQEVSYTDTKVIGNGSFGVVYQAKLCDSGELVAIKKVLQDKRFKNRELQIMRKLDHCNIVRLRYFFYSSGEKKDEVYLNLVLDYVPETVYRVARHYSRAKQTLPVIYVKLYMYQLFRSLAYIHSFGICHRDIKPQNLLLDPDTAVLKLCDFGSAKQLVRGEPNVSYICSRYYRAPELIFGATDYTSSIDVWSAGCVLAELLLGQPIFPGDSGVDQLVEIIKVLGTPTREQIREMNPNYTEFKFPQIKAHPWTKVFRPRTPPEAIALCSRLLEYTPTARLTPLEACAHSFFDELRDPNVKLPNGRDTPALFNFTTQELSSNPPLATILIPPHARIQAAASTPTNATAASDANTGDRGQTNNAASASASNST

Sequence of Cyclin-dependent kinase 5/CDK5 activator 1 (Q00535 whole entry): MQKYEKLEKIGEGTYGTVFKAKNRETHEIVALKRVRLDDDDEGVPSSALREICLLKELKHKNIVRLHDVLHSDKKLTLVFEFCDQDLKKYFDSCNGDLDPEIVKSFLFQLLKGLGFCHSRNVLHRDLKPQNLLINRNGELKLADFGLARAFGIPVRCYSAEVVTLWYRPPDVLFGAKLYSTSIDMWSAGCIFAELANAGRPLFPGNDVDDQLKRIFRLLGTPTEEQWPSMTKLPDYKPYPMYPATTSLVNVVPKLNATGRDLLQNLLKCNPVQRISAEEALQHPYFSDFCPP
Sequence of Cyclin-dependent kinase 5/CDK5 activator 1 (Q15078 whole entry, further chain): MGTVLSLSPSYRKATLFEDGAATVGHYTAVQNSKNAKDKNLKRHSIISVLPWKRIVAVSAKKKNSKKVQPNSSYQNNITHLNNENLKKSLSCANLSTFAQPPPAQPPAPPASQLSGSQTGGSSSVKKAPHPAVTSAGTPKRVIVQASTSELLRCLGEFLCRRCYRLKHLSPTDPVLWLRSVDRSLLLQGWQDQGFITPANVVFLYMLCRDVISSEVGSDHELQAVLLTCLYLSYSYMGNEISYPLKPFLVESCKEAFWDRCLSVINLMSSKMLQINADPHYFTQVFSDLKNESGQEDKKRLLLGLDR

- IC50 [3]: > 10 µM
- IC50 [6]: > 10 µM
- IC50 [8]: > 10 µM
Compound: CC1(C)CNC(=O)c2cc3n(c2C1)CCc1cc(F)ccc1-3
- IC50 [1]: 54.5 µM
- IC50 [2]: > 100 µM
- IC50 [4]: > 100 µM
- IC50 [5]: > 100 µM
- IC50 [7]: 33.7 µM

Compound: CC1(C)CC(=O)c2cc3n(c2C1)CCc1cc(Br)ccc1-3
- IC50 [1]: 35 µM
- IC50 [2]: 50.6 µM
- IC50 [4]: 36 µM
- IC50 [5]: 53.3 µM
- IC50 [7]: 23.9 µM

Compound: CC1(C)CC(=O)c2cc3n(c2C1)CCc1cc([N+](=O)[O-])ccc1-3
- IC50 [1]: > 100 µM
- IC50 [2]: > 100 µM
- IC50 [4]: 16.7 µM
- IC50 [5]: > 100 µM
- IC50 [7]: 73.7 µM

- IC50 [3]: > 10 µM
- IC50 [6]: > 10 µM
- IC50 [8]: > 10 µM
Compound: CC1(C)CNC(=O)c2cc3n(c2C1)CCc1cc([N+](=O)[O-])ccc1-3
- IC50 [1]: 43.1 µM
- IC50 [2]: 25.8 µM
- IC50 [4]: 29.5 µM
- IC50 [5]: > 100 µM
- IC50 [7]: > 100 µM

Compound: COc1ccc2c(c1)CCn1c-2cc2c1CC(C)(C)CNC2=O
- IC50 [1]: > 100 µM
- IC50 [2]: > 100 µM
- IC50 [4]: > 100 µM
- IC50 [5]: > 100 µM
- IC50 [7]: > 100 µM

- IC50 [3]: > 10 µM
- IC50 [6]: > 10 µM
- IC50 [8]: > 10 µM
Compound: CC1(C)CNC(=O)c2cc3n(c2C1)CCc1cc(Br)ccc1-3
- IC50 [1]: 43.1 µM
- IC50 [2]: 33.6 µM
- IC50 [4]: 25.6 µM
- IC50 [5]: 18.1 µM
- IC50 [7]: 36.1 µM

Compound: CC1(C)CC(=O)c2cc3n(c2C1)CCc1cc(F)ccc1-3
- IC50 [1]: > 100 µM
- IC50 [2]: > 100 µM
- IC50 [4]: 65.5 µM
- IC50 [5]: > 100 µM
- IC50 [7]: 27.2 µM

Compound: CC1(C)CC(=O)c2cc3n(c2C1)CCc1cc(Cl)ccc1-3
- IC50 [1]: 41.8 µM
- IC50 [2]: > 100 µM
- IC50 [4]: 24.8 µM
- IC50 [5]: > 100 µM
- IC50 [7]: 10.2 µM

Compound: CC1(C)CNC(=O)c2cc(-c3ccc([N+](=O)[O-])cc3)n(-c3ccc(Cl)cc3)c2C1
- IC50 [1]: 51.7 µM
- IC50 [2]: 17.4 µM
- IC50 [4]: 20 µM
- IC50 [5]: 28.8 µM
- IC50 [7]: 15.1 µM

Compound: COc1ccc2c(c1)CCn1c-2cc2c1CC(C)(C)CC2=O
- IC50 [1]: > 100 µM
- IC50 [2]: > 100 µM
- IC50 [4]: > 100 µM
- IC50 [5]: > 100 µM
- IC50 [7]: 57.5 µM

Compound: CC1(C)CC(=O)c2cc3n(c2C1)CCc1ccccc1-3
- IC50 [1]: > 100 µM
- IC50 [2]: > 100 µM
- IC50 [4]: > 100 µM
- IC50 [5]: > 100 µM
- IC50 [7]: 36.8 µM

Compound: CC1(C)CNC(=O)c2cc3n(c2C1)CCc1cc(Cl)ccc1-3
- IC50 [1]: > 100 µM
- IC50 [2]: > 100 µM
- IC50 [4]: 39.6 µM
- IC50 [5]: > 100 µM
- IC50 [7]: > 100 µM

Compound: O=C1Cc2c([nH]c3ccc(Br)cc23)-c2ccccc2N1 [KENPAULLONE]
- IC50 [1]: > 100 µM
- IC50 [2]: > 100 µM
- IC50 [4]: 23.9 µM
- IC50 [5]: > 100 µM
- IC50 [7]: > 100 µM

Compound: CC1(C)CNC(=O)c2cc(-c3ccc([N+](=O)[O-])cc3)n(-c3ccc(Br)cc3)c2C1
- IC50 [1]: > 100 µM
- IC50 [2]: 21.1 µM
- IC50 [4]: > 100 µM
- IC50 [5]: 25.6 µM
- IC50 [7]: > 100 µM

Compound: CC1(C)CNC(=O)c2cc3n(c2C1)CCc1ccccc1-3
- IC50 [1]: > 100 µM
- IC50 [2]: > 100 µM
- IC50 [4]: > 100 µM
- IC50 [5]: > 100 µM
- IC50 [7]: > 100 µM

Compound: O=C1Cc2c([nH]c3ccc([N+](=O)[O-])cc23)-c2ccccc2N1 [ALSTERPAULLONE]
- IC50 [1]: 1.24 µM
- IC50 [2]: 1.12 µM
- IC50 [4]: 0.62 µM
- IC50 [5]: 0.68 µM
- IC50 [7]: 1.58 µM
